Laboratory results published in article PMC8059355 (ACS infectious diseases, 2020).
Entries after “also recorded” stand apart in the source; their conditions may differ. Like-named read-outs stand apart in the source and are kept apart here. Values belong to the compound of their own block, whether it stands above or below them.

Assays:
[1] = test system: L. amazonensis intracellular amastigotes; type: cell-based, Leishmania amazonensis; conditions: read-out: intracellular amastigotes, EC50 ± SE
Neospora caninum = conditions: read-out: Neospora caninum EC50; cited from earlier work
[2] = test system: L. amazonensis promastigotes and amastigotes; assay: microscopy of cell division in L. amazonensis promastigotes and amastigotes; type: cell-based, Leishmania amazonensis; conditions: 48 h at the EC50 72h concentration; for increase in parasites in mid-cell division, promastigotes: compared to DMSO control
[3] = test system: L. donovani axenic amastigotes; assay: alamarBlue assay, L. donovani axenic amastigotes; type: cell-based, Leishmania donovani; conditions: read-out: L. donovani axenic amastigotes, EC50 ± SE, 72 h
How it was run: (§1)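 Axenic amastigotes were exposed to a compound dilution series and growth was measured with 10% alamarBlue, fluorescence at 530 nm excitation and 570 nm emission. Each plate held three technical replicates, with at least three biological repeats. Percent growth relative to untreated control was plotted against log10 concentration. EC50 per repeat was fitted by sigmoidal variable-slope nonlinear regression and reported as mean ± SE.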

[4] = test system: blood-stage P. falciparum; assay: Malaria SYBR green I fluorescence; type: cell-based, Plasmodium falciparum; conditions: read-out: P. falciparum EC50 ± SE, 3D7, MSF assay
[5] = test system: Entamoeba histolytica trophozoite; conditions: cited from earlier work
[6] = test system: purified L. tarentolae tubulin; assay: chemical cross-linking with SW22 probe and competition, fluorescent tubulin band; type: binding, Leishmania tarentolae; conditions: for competition with SW22 probe for tubulin, fluorescent band: fully purified tubulin, competitor at 100-fold excess
[7] = test system: L. tarentolae axenic amastigotes; assay: alamarBlue assay, L. tarentolae axenic amastigotes; type: cell-based, Leishmania tarentolae; conditions: read-out: L. tarentolae axenic amastigotes EC50 ± SE
How it was run: as §1

[8] = test system: L. amazonensis promastigotes; assay: microscopy of promastigote morphology; type: cell-based, Leishmania amazonensis; conditions: compared to DMSO control; for increase in pear-shaped promastigotes: 48 h at the EC50 72h; for increase in flagella length: promastigotes, 24 h at the EC50 72h
[9] = test system: purified L. tarentolae tubulin; assay: turbidity tubulin polymerization assay, purified L. tarentolae tubulin; type: biochemical, Leishmania tarentolae; conditions: read-out: L. tarentolae tubulin polymerization EC50 (estimated); 3 mg/mL tubulin, A340, 30 °C
[10] = test system: L. amazonensis promastigotes; assay: alamarBlue assay, L. amazonensis promastigotes; type: cell-based, Leishmania amazonensis; conditions: read-out: Promastigote EC50 ± SE, 72 h
Cryptosporidium parvum = conditions: read-out: Cryptosporidium parvum EC50; cited from earlier work
[11] = test system: L. amazonensis axenic amastigotes; type: cell-based, Leishmania amazonensis; conditions: 24 h at the EC50 72h, densitometry of Western blots
[12] = test system: blood-stage Trypanosoma brucei; assay: CellTiter-Glo luminescent assay, T. brucei; type: cell-based; conditions: read-out: T. brucei EC50 ± SE
[13] = test system: L. amazonensis axenic amastigotes; type: cell-based, Leishmania amazonensis; conditions: for EC50: Leishmania amazonensis, 72 h, read-out: EC50 ± SE
L. amazonensis = assay: paclitaxel EC50 72h for La; type: cell-based; conditions: Leishmania amazonensis, read-out: EC50 72h for La
[14] = L. amazonensis intracellular amastigotes in RAW 264.7 cells, 72 h, luciferase

Compound: N#Cc1nc(-c2ccccc2)oc1S(=O)(=O)c1ccc(Cl)cc1 [MMV676412]
EC50 [1, 14]: > 2000 nM

Compound: CCc1c(C)nc(-n2nc(C)cc2NC(=O)c2ccccc2SC)[nH]c1=O [MMV676477]
EC50 [1, 14]: 500 ± 20 nM
EC50 (Neospora caninum): 13 nM
increase in parasites in mid-cell division, promastigotes [2]: ~ 2 fold
EC50 [3]: 1300 ± 210 nM
EC50 [4]: 420 ± 19 nM
Entamoeba histolytica trophozoite proliferation at 10 μM [5]: 56%
competition with SW22 probe for tubulin, fluorescent band [6]: significantly dimmer
EC50 [7]: 11 ± 1.3 nM
increase in pear-shaped promastigotes [8]: 2 fold
increase in flagella length [8]: ~ 1.5 fold
EC50 [9]: 500 ± 100 nM
EC50 [10]: 2400 ± 35 nM
EC50 (Cryptosporidium parvum): 220 nM
proportion of cellular polymeric tubulin [11]: significantly increased
EC50 [12]: 190 ± 8.7 nM
CC50 (RAW 264.7 cells): 2200 ± 410 nM

Compound: CSc1ccccc1C(=O)Oc1cc(C)nc(-n2nc(C)cc2N)n1 [SW10]
dimming of the fluorescent tubulin band in presence of competitor ([6]; L. tarentolae tubulin still including some additional proteins, SW22 probe): No apparent dimming
competition with SW22 probe for tubulin, fluorescent band [6]: no apparent competition
EC50 [10]: > 50000 nM
CC50 (RAW 264.7 cells): > 10000 nM
antileishmanial activity (in words) ([13]; L. amazonensis): essentially inactive; also recorded: nearly inactive

EC50 [10]: 6700 ± 53 nM
Compound: C#CCOc1ccc(C(=O)c2ccc(C(=O)Nc3cc(C)nn3-c3nc(C)c(CC)c(=O)[nH]3)cc2)cc1 [SW22, N-(1-(5-ethyl-4-methyl-6-oxo-1,6-dihydropyrimidin-2-yl)-3-methyl-1H-pyra-zol-5-yl)-4-(4-(prop-2-yn-1-yloxy)benzoyl) benzamide]
CC50 (RAW 264.7 cells): 1300 ± 42 nM

Compound: CCc1c(C)nc(-n2nc(C)cc2NC(=O)c2ccc(F)c(Cl)c2)[nH]c1=O [SW41]
EC50 [1, 14]: 220 ± 13 nM
EC50 [3]: 310 ± 38 nM
EC50 [10]: 780 ± 29 nM
CC50 (RAW 264.7 cells): 2400 ± 100 nM

Compound: C[C@@H]1[C@H](O)[C@@H](C)/C=C/C=C/C=C/C=C/C=C/C=C/C=C/[C@H](O[C@@H]2O[C@H](C)[C@@H](O)[C@H](N)[C@@H]2O)C[C@@H]2O[C@](O)(C[C@@H](O)C[C@@H](O)[C@H](O)CC[C@@H](O)C[C@@H](O)CC(=O)O[C@H]1C)C[C@H](O)[C@H]2C(=O)O [amphotericin B, reference compound]
EC50 ([1]; Leishmania amazonensis, RAW264.7, 72 h): 65 ± 26 nM
EC50 [13]: 53 ± 4.4 nM

Compound: CC(C)(C)[C@H]1CC[C@H](CC2=C(O)C(=O)c3ccccc3C2=O)CC1 [buparvaquone]
EC50 [13]: 12 ± 1.1 nM

Compound: C[C@]1(COc2ccc(N3CCC(Oc4ccc(OC(F)(F)F)cc4)CC3)cc2)Cn2cc([N+](=O)[O-])nc2O1 [delamanid]
EC50 [13]: 31 ± 3.5 nM

Compound: CCCCCCCCCCCCCCCCOP(=O)([O-])OCC[N+](C)(C)C [miltefosine]
effect on L. amazonensis cell division [2]: did not affect L. amazonensis cell division
increase in pear-shaped promastigotes [8]: did not affect
increase in flagella length [8]: did not affect
EC50 [13]: 1200 ± 280 nM

Compound: CC(=O)Oc1ccccc1C(=O)Nc1ncc([N+](=O)[O-])s1 [nitazoxanide]
EC50 [13]: 590 ± 100 nM

Compound: CC(=O)O[C@H]1C(=O)[C@@]2(C)[C@H]([C@H](OC(=O)c3ccccc3)[C@]3(O)C[C@H](OC(=O)[C@H](O)[C@@H](NC(=O)c4ccccc4)c4ccccc4)C(C)=C1C3(C)C)[C@]1(OC(C)=O)CO[C@@H]1C[C@@H]2O [paclitaxel]
increase in parasites in mid-cell division, promastigotes [2]: ~ 2 fold
EC50 (L. amazonensis): 760 ± 8.3 nM
increase in pear-shaped promastigotes [8]: 2 fold
increase in flagella length [8]: ~ 1.5 fold
EC50 [9]: 1300 ± 100 nM
proportion of cellular polymeric tubulin [11]: significantly increased
